Experimental data of several laboratories.
Lines come from different studies, so protocols differ.
Read-out: metabolic stability
Host: human

SMILES | sample | concentration | pH | measurement | value
c1ccc(CCNc2nc(-c3ccccn3)nc3ccccc23)nc1 | liver microsomes |  |  | microsomal CLint | 42 µL/min/mg
C[C@@H](N)c1cc(Cl)ccc1Cn1c(=S)[nH]c(=O)c2[nH]ccc21 | hepatocytes |  |  | hepatocyte CLint | < 1 µL/min/10⁶ cells
N#Cc1ccccc1-c1nc(N2CCC(c3ccccn3)C2)c2ccccc2n1 (stereo not drawn) | liver microsomes |  |  | microsomal CLint | 350 µL/min/mg
C[C@H]1C[C@@H](N2C(=N)N[C@](C)(c3cccc(NC(=O)c4cccc(C#N)c4)c3Cl)CC2=O)CCO1 | hepatocytes | 0.5 µM |  | hepatocyte CLint | 5 µL/min/10⁶ cells
CCCN(CCC)CCc1cccc2c1CC(=O)N2 | hepatocytes | 1 µM |  | hepatocyte CLint | 1.7 µL/min/10⁶ cells
NCc1ccccc1 | hepatocytes | 5 µM |  | hepatocyte CLint | 16.7 µL/min/10⁶ cells
Fc1ccccc1Nc1nc(-c2ccccn2)nc2ccccc12 | liver microsomes |  |  | microsomal CLint | 88 µL/min/mg
C=CC(=O)Nc1cc(Nc2nccc(Nc3cc(Cl)c(F)cc3C(C)(C)O)n2)c(OC)cc1N1CC[C@@H](N(C)C)C1 | hepatocytes |  |  | hepatocyte CLint | 3.3 µL/min/10⁶ cells
COc1ccnc(-c2nc3ccc(OC)cn3c2Nc2ccc(F)cc2)c1 | liver microsomes | 3 µM | pH 7.4 | microsomal CLint | 240 µL/min/mg
O=c1[nH]c(=S)n(Cc2ccc(Cl)cc2CNCC(F)(F)F)c2cc[nH]c12 | hepatocytes |  |  | hepatocyte CLint | 4.3 µL/min/10⁶ cells
c1ccc(-c2nc(Nc3ccn4nccc4c3)c3ccccc3n2)nc1 | liver microsomes |  |  | microsomal CLint | 120 µL/min/mg
CC(C)(C)[Si](C)(C)OCCN(c1ccc(F)cc1)c1c(-c2ccccn2)nc2ccccn12 | liver microsomes | 3 µM | pH 7.4 | microsomal CLint | > 300 µL/min/mg
c1ccc(C2CCN(c3nc(-c4cnn5c4CCCC5)nc4ccccc34)C2)nc1 (stereo not drawn) | liver microsomes |  |  | microsomal CLint | 176 µL/min/mg
COc1ccc(-c2nc3ccc(OC)cn3c2Nc2ccc(F)cc2)nc1 | liver microsomes | 3 µM | pH 7.4 | microsomal CLint | 44 µL/min/mg
Fc1ccc(Nc2nc(-c3ccccn3)nc3ccccc23)cc1 | liver microsomes |  |  | microsomal CLint | 67 µL/min/mg
Fc1ccc(Nc2c(-c3cccnn3)nc3ccccn23)cc1 | liver microsomes | 3 µM | pH 7.4 | microsomal CLint | 64 µL/min/mg
CNS(=O)(=O)Cc1ccc2[nH]cc(CCN(C)C)c2c1 | hepatocytes | 5 µM |  | hepatocyte CLint | 2.8 µL/min/10⁶ cells
COc1ccnc(-c2nc3ccccn3c2Nc2ccc(F)cc2)c1 | liver microsomes | 3 µM | pH 7.4 | microsomal CLint | 120 µL/min/mg
COc1cc(OC)cc(N(CCNC(C)C)c2ccc3ncc(-c4cnn(C)c4)nc3c2)c1 | hepatocytes |  |  | hepatocyte CLint | 2.53 µL/min/10⁶ cells
CN(c1ccc(F)cc1)c1c(-c2cc(Cl)ccn2)nc2ccccn12 | liver microsomes | 3 µM | pH 7.4 | microsomal CLint | 190 µL/min/mg
C[C@H]1C[C@@H](N2C(=N)N[C@](C)(c3cccc(Nc4ccc(C5CC5)nc4)c3Cl)CC2=O)CCO1 | hepatocytes | 0.5 µM |  | hepatocyte CLint | 16 µL/min/10⁶ cells
